According to ChEMBL document CHEMBL1124215, “Improved delivery through biological membranes. 26. Design, synthesis, and pharmacological activity of a novel chemical delivery system for beta-adrenergic blocking agents” (1988):

Columns and labels:
Oryctolagus cuniculus [1] = assay: Percentage change of IOP in rabbits after 8 hr administration (2.5%) of compound; type: functional
Procedure, shortened: (§1)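 Rabbits received 1% or 2.5% drug solution in pH 7.4 buffer or saline in both eyes, at least four per group. A control group of at least three rabbits received carrier only. IOP was read by pneumatonometer in unrestrained, unanesthetized animals after one drop of 0.5% propacaine diluted 1:2 with saline. Readings were taken at 30 and 60 min and at 2–8 h. Values are mean ± SE, with significance by Student's t test.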

Oryctolagus cuniculus [2] = assay: Effect on IOP of rabbits 2 hr after administration (1%); type: functional
Procedure, shortened: (§2)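 IOP was read by pneumatonometer in unrestrained, unanesthetized rabbits after local propacaine drops. Drug was given as a 1% or 2.5% solution in pH 7.4 buffer or saline to both eyes, at least four rabbits per group; controls (at least three) received carrier only. Readings were taken at 30 and 60 min and at 2, 3, 4, 6 and 8 h. Values are mean ± SE; Student's t test.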

Oryctolagus cuniculus [3] = assay: Effect on IOP of rabbits 4 hr after administration (1%); type: functional; procedure, shortened: as §2
Oryctolagus cuniculus [4] = assay: Concentration of propranolone oxime in cornea of rabbit after 60 min administration of compound; type: functional, organism-based
Procedure, shortened: (§3)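 Adult male New Zealand albino rabbits (2.5–3.5 kg), at least four per time point. 100 µL of a 1% solution in saline was instilled topically into both eyes. Animals were killed at 30, 60 or 120 min. Cornea and iris-ciliary body were homogenized in methanol to 10% homogenates and deproteinized by centrifugation. Aqueous humor was analysed undiluted. HPLC was calibrated against spiked control-rabbit tissue. Values are mean ± SE, µg/g.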

Oryctolagus cuniculus [5] = assay: Percentage change of IOP in rabbits after 2 hr administration (1%) of compound; type: functional; procedure, shortened: as §2
Oryctolagus cuniculus [6] = assay: Concentration in cornea of rabbit after 120 min administration of compound; type: functional, organism-based; procedure, shortened: as §3
Oryctolagus cuniculus [7] = assay: Effect on IOP of rabbits 4 hr after administration (2.5%); type: functional; procedure, shortened: as §2
Oryctolagus cuniculus [8] = assay: Percentage change of IOP in rabbits after 0 min administration (2.5%) of compound; type: functional; procedure, shortened: as §2
Oryctolagus cuniculus [9] = assay: Concentration of propranolone oxime in cornea of rabbit after 30 min administration of compound; type: functional, organism-based; procedure, shortened: as §3
Oryctolagus cuniculus [10] = assay: Effect on IOP of rabbits 0 min after administration (2.5%); type: functional; procedure, shortened: as §2
Oryctolagus cuniculus [11] = assay: Percentage change of IOP in rabbits after 30 min administration (1%) of compound; type: functional; procedure, shortened: as §1
Oryctolagus cuniculus [12] = assay: Percentage change of IOP in rabbits after 2 hr administration (2.5%) of compound; type: functional; procedure, shortened: as §2
Oryctolagus cuniculus [13] = assay: Concentration of propranolone oxime in aqueous humor of rabbit after 30 min administration of compound; type: functional, organism-based; conditions: Aqueous humor of eyeball; procedure, shortened: as §3
Oryctolagus cuniculus [14] = assay: Concentration in cornea of rabbit after 60 min administration of compound; type: functional, organism-based; procedure, shortened: as §3
Oryctolagus cuniculus [15] = assay: Percentage change of IOP in rabbits after 30 min administration (2.5%) of compound; type: functional; procedure, shortened: as §1
Oryctolagus cuniculus [16] = assay: Concentration in aqueous humor of rabbit after 60 min administration of compound; type: functional, organism-based; conditions: Aqueous humor of eyeball; procedure, shortened: as §3
Oryctolagus cuniculus [17] = assay: Percentage change of IOP in rabbits after 60 min administration (1%) of compound; type: functional; procedure, shortened: as §1
Oryctolagus cuniculus [18] = assay: Percentage change of IOP in rabbits after 3h administration (2.5%) of compound; type: functional; procedure, shortened: as §1
Oryctolagus cuniculus [19] = assay: Concentration in iris -ciliary body of rabbit after 30 min administration of compound; type: functional, organism-based; procedure, shortened: as §3
Oryctolagus cuniculus [20] = assay: Effect on IOP of rabbits 6 hr min after administration (2.5%); type: functional; procedure, shortened: as §2
Oryctolagus cuniculus [21] = assay: Concentration of propranolone oxime in iris-ciliary body of rabbit after 30 min administration of compound; type: functional, organism-based; procedure, shortened: as §3
Oryctolagus cuniculus [22] = assay: Percentage change of IOP in rabbits after 4 hr administration (1%) of compound; type: functional; procedure, shortened: as §1
Oryctolagus cuniculus [23] = assay: Percentage change of IOP in rabbits after 3h administration (1%) of compound; type: functional; procedure, shortened: as §1
Oryctolagus cuniculus [24] = assay: Percentage change of IOP in rabbits after 8 hr administration (1%) of compound; type: functional; procedure, shortened: as §1
Oryctolagus cuniculus [25] = assay: Effect on IOP of rabbits 3h after administration (2.5%); type: functional; procedure, shortened: as §2
Oryctolagus cuniculus [26] = assay: Effect on IOP of rabbits 2hmin after administration (2.5%); type: functional; procedure, shortened: as §2
Oryctolagus cuniculus [27] = assay: Effect on IOP of rabbits 60 mins after administration (1%); type: functional; procedure, shortened: as §2
Oryctolagus cuniculus [28] = assay: Percentage change of IOP in rabbits after 6 hr administration (1%) of compound; type: functional; procedure, shortened: as §1
Oryctolagus cuniculus [29] = assay: Effect on IOP of rabbits 6 hr min after administration (1%); type: functional; procedure, shortened: as §2
Oryctolagus cuniculus [30] = assay: Effect on IOP of rabbits 60 mins after administration (2.5%); type: functional; procedure, shortened: as §2
Oryctolagus cuniculus [31] = assay: Concentration of propranolone oxime in aqueous humor of rabbit after 60 min administration of compound; type: functional, organism-based; conditions: Aqueous humor of eyeball; procedure, shortened: as §3
Oryctolagus cuniculus [32] = assay: Percentage change of IOP in rabbits after 6 hr administration (2.5%) of compound; type: functional; procedure, shortened: as §1
Oryctolagus cuniculus [33] = assay: Percentage change of IOP in rabbits after 0 min administration (1%) of compound; type: functional; procedure, shortened: as §2
Oryctolagus cuniculus [34] = assay: Effect on IOP of rabbits 30 mins after administration (2.5%); type: functional; procedure, shortened: as §2
Oryctolagus cuniculus [35] = assay: Effect on IOP of rabbits 8 hr min after administration (2.5%); type: functional; procedure, shortened: as §2
Oryctolagus cuniculus [36] = assay: Effect on IOP of rabbits 8 hr min after administration (1%); type: functional; procedure, shortened: as §2
Oryctolagus cuniculus [37] = assay: Concentration in cornea of rabbit after 30 min administration of compound; type: functional, organism-based; procedure, shortened: as §3
Oryctolagus cuniculus [38] = assay: Effect on IOP of rabbits 0 min after administration (1%); type: functional; procedure, shortened: as §2
Oryctolagus cuniculus [39] = assay: Effect on IOP of rabbits 30 mins after administration (1%); type: functional; procedure, shortened: as §2
Oryctolagus cuniculus [40] = assay: Effect on IOP of rabbits 3h after administration (1%); type: functional; procedure, shortened: as §2
Oryctolagus cuniculus [41] = assay: Concentration in iris-ciliary body of rabbit after 120 min administration of compound; type: functional, organism-based; procedure, shortened: as §3
Oryctolagus cuniculus [42] = assay: Percentage change of IOP in rabbits after 60 min administration (2.5%) of compound; type: functional; procedure, shortened: as §1
Oryctolagus cuniculus [43] = assay: Percentage change of IOP in rabbits after 4 hr administration (2.5%) of compound; type: functional; procedure, shortened: as §1
Oryctolagus cuniculus [44] = assay: Concentration in iris -ciliary body of rabbit after 60 min administration of compound; type: functional, organism-based; procedure, shortened: as §3

CC(C)NC/C(COc1cccc2ccccc12)=N\O
Change (Oryctolagus cuniculus [1]): -0.77% | IOP (Oryctolagus cuniculus [2]): 23.4 mmHg | IOP (Oryctolagus cuniculus [3]): 22.2 mmHg | Concentration (Oryctolagus cuniculus [4]): 16.4 µg/g | Change (Oryctolagus cuniculus [5]): -15.8% | Concentration (Oryctolagus cuniculus [6]): 1.1 µg/g | IOP (Oryctolagus cuniculus [7]): 20.4 mmHg | Change (Oryctolagus cuniculus [8]): 0% | Concentration (Oryctolagus cuniculus [9]): 23.8 µg/g | IOP (Oryctolagus cuniculus [10]): 26 mmHg | Change (Oryctolagus cuniculus [11]): -3.23% | Change (Oryctolagus cuniculus [12]): -13.08% | Concentration (Oryctolagus cuniculus [13]): 0.8 µg/g | Concentration (Oryctolagus cuniculus [14]): 1.1 µg/g | Change (Oryctolagus cuniculus [15]): 1.92% | Concentration (Oryctolagus cuniculus [16]): 0.7 µg/g | Change (Oryctolagus cuniculus [17]): >-11.51% | Change (Oryctolagus cuniculus [18]): >-18.46% | Concentration (Oryctolagus cuniculus [19]): 2.1 µg/g | IOP (Oryctolagus cuniculus [20]): 23.6 mmHg | Concentration (Oryctolagus cuniculus [21]): 7.8 µg/g | Change (Oryctolagus cuniculus [22]): -20.1% | Change (Oryctolagus cuniculus [23]): -16.2% | Change (Oryctolagus cuniculus [24]): 0.5% | IOP (Oryctolagus cuniculus [25]): 21.2 mmHg | IOP (Oryctolagus cuniculus [26]): 22.6 mmHg | IOP (Oryctolagus cuniculus [27]): 24 mmHg | Change (Oryctolagus cuniculus [28]): -7.08% | IOP (Oryctolagus cuniculus [29]): 25.8 mmHg | IOP (Oryctolagus cuniculus [30]): 23.4 mmHg | Concentration (Oryctolagus cuniculus [31]): 0.8 µg/g | Change (Oryctolagus cuniculus [32]): >-9.23% | Change (Oryctolagus cuniculus [33]): 0% | IOP (Oryctolagus cuniculus [34]): 26.5 mmHg | IOP (Oryctolagus cuniculus [35]): 25.8 mmHg | IOP (Oryctolagus cuniculus [36]): 27.9 mmHg | Concentration (Oryctolagus cuniculus [37]): 1.7 µg/g | IOP (Oryctolagus cuniculus [38]): 27.8 mmHg | IOP (Oryctolagus cuniculus [39]): 26.9 mmHg | IOP (Oryctolagus cuniculus [40]): 23.3 mmHg | Concentration (Oryctolagus cuniculus [41]): 0.4 µg/g | Change (Oryctolagus cuniculus [42]): -10% | Change (Oryctolagus cuniculus [43]): -21.5% | Concentration (Oryctolagus cuniculus [44]): 1.8 µg/g
